One experiment has as its system Proteus mirabilis. Description: Minimum inhibitory concentration against Proteus mirabilis delta 89. It counts as functional.
A further experiment relates to Klebsiella aerogenes. Description: Minimum inhibitory concentration of compound against Enterobacter aerogenes delta 220. Type of experiment: functional.
For the next experiment, the system named is Salmonella typhimurium. The experiment is described as follows: Minimum inhibitory concentration of compound against Salmonella Typhimurium delta 119. It counts as functional, Salmonella enterica subsp. enterica serovar Typhimurium. Particulars: Salmonella enterica.
Experiment [1] deals with Escherichia coli. The experiment is described as follows: Minimum inhibitory concentration of compound against Escherichia coli delta 120. It counts as functional.
Experiment [2] relates to Escherichia coli. The experiment is described as follows: Antibacterial activity againist Escherichia coli 120 infected NMRI mice after peroral administration. Type of experiment: functional. Particulars: po. The procedure, abridged:
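ED50 in NMRI mice infected intraperitoneally with E. coli 120; compound given orally immediately and 5 h after infection.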

The subject of experiment [3] is Neisseria gonorrhoeae. The experiment is described as follows: Minimum inhibitory concentration of compound against Neisseria gonorrhoeae AS 7720. Type of experiment: functional. The procedure, abridged:
(§1)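 Agar dilution on Kellogg agar, 10⁶ colony forming units, incubated 20 h at 36 °C in 5% CO₂; MIC is the lowest concentration giving no visible growth.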

The subject of experiment [4] is Neisseria gonorrhoeae. Description: Minimum inhibitory concentration of compound against Neisseria gonorrhoeae W2. It counts as functional. Summed up: as §1
The next experiment deals with Klebsiella pneumoniae. The experiment is described as follows: Minimum inhibitory concentration of compound against Klebsiella pneumoniae delta 217. It counts as functional.

Molecules are shown by their SMILES. Converted amounts (≈) assume the structure as drawn.

For orientation: MIC means the least concentration at which growth counts as inhibited. A high value points to a need for much substance. The term ED50 denotes the dose at which the effect has come halfway, by size or by number of responders.

As to `CS(=O)(=O)N1N=Cc2sccc2B1O`, the MIC was greater than 50 µg/mL with Proteus mirabilis; greater than 50 µg/mL in the experiment with Klebsiella aerogenes; greater than 50 µg/mL against Salmonella typhimurium; greater than 50 µg/mL against Escherichia coli [1]; greater than 8 µg/mL in the experiment with Neisseria gonorrhoeae [3]; greater than 8 µg/mL with Neisseria gonorrhoeae [4]. In addition, the minimum inhibitory concentration (MIC) with Klebsiella pneumoniae was greater than 50 µg/mL. For the same compound, the ED50 in the experiment with Escherichia coli [2] was found to be 113 mg/kg.
For `Cc1ccc(S(=O)(=O)N2N=Cc3sc(Br)cc3B2O)cc1`, the MIC with Proteus mirabilis is 1.56 µg/mL (≈ 4.05 µM); against Klebsiella aerogenes, 25 µg/mL (≈ 64.9 µM); in the experiment with Salmonella typhimurium, 3.12 µg/mL (≈ 8.1 µM); in the experiment on Escherichia coli [1], 6.25 µg/mL (≈ 16.2 µM); in the experiment on Neisseria gonorrhoeae [3], 0.5 µg/mL (≈ 1.3 µM); with Neisseria gonorrhoeae [4], 2 µg/mL (≈ 5.19 µM). Also, the minimum inhibitory concentration (MIC) against Klebsiella pneumoniae was 1.56 µg/mL (≈ 4.05 µM). Moreover, the ED50 with Escherichia coli [2] is roughly 15 mg/kg.
Turning to `CCCS(=O)(=O)N1N=Cc2cc(C)ccc2B1O`, the MIC was determined as 1.56 µg/mL (≈ 5.86 µM) against Proteus mirabilis; 10 µg/mL (≈ 37.6 µM) in the experiment on Klebsiella aerogenes; 2.5 µg/mL (≈ 9.39 µM) in the experiment with Salmonella typhimurium; 6.25 µg/mL (≈ 23.5 µM) in the experiment on Escherichia coli [1]; 2 µg/mL (≈ 7.52 µM) in the experiment on Neisseria gonorrhoeae [3]; 2 µg/mL (≈ 7.52 µM) with Neisseria gonorrhoeae [4]. The minimum inhibitory concentration (MIC) in the experiment with Klebsiella pneumoniae came to 1.25 µg/mL (≈ 4.7 µM). Besides, the 50% effect level with Escherichia coli [2] (ED50) was put at a dose of 73 mg/kg.
Turning to `Cc1ccc(S(=O)(=O)N2N=Cc3cc(C)ccc3B2O)cc1`, the MIC came out at 3.12 µg/mL (≈ 9.93 µM) with Proteus mirabilis; 50 µg/mL (≈ 159 µM) against Klebsiella aerogenes; 3.12 µg/mL (≈ 9.93 µM) against Salmonella typhimurium; 12.5 µg/mL (≈ 39.8 µM) with Escherichia coli [1]; 1 µg/mL (≈ 3.18 µM) against Neisseria gonorrhoeae [3]; 8 µg/mL (≈ 25.5 µM) with Neisseria gonorrhoeae [4]. In the experiment on Klebsiella pneumoniae, this compound came in with an MIC of 1.56 µg/mL (≈ 4.97 µM). This compound also came in with an ED50 in the experiment on Escherichia coli [2] of roughly 15 mg/kg.
Turning to `O=S(=O)(c1ccccc1Cl)N1N=Cc2sc(Br)cc2B1O`, the MIC in the experiment on Proteus mirabilis came to 0.78 µg/mL (≈ 1.92 µM); in the experiment on Klebsiella aerogenes, 25 µg/mL (≈ 61.7 µM); against Salmonella typhimurium, 3.12 µg/mL (≈ 7.69 µM); against Escherichia coli [1], 25 µg/mL (≈ 61.7 µM); in the experiment on Neisseria gonorrhoeae [3] it was 0.5 µg/mL (≈ 1.23 µM); in the experiment on Neisseria gonorrhoeae [4], 1 µg/mL (≈ 2.47 µM). Besides, in the experiment with Klebsiella pneumoniae, 1.56 µg/mL (≈ 3.85 µM) was the least that counted as inhibitory (MIC). In addition, the ED50 in the experiment with Escherichia coli [2] amounted to 39 mg/kg.
Consider `O=S(=O)(c1cc(Cl)c(Cl)cc1Cl)N1N=Cc2oc(Br)cc2B1O`, for which the minimal inhibitory concentration (MIC) against Proteus mirabilis was 6.25 µg/mL (≈ 13.6 µM); against Klebsiella aerogenes, greater than 50 µg/mL; in the experiment on Salmonella typhimurium, 50 µg/mL (≈ 109 µM); against Escherichia coli [1], greater than 50 µg/mL; against Neisseria gonorrhoeae [3], 0.5 µg/mL (≈ 1.09 µM); in the experiment with Neisseria gonorrhoeae [4], 2 µg/mL (≈ 4.36 µM). This compound gave an MIC against Klebsiella pneumoniae of 50 µg/mL (≈ 109 µM). The compound further gave a 50% effective dose (ED50) in the experiment with Escherichia coli [2] greater than 300 mg/kg.
For the compound `Cc1cc(C)c(S(=O)(=O)N2N=Cc3sc(Br)cc3B2O)c(C)c1`, the MIC in the experiment with Proteus mirabilis is 2.5 µg/mL (≈ 6.05 µM); with Klebsiella aerogenes, greater than 50 µg/mL; in the experiment on Salmonella typhimurium it was greater than 50 µg/mL; in the experiment with Escherichia coli [1], greater than 50 µg/mL; in the experiment with Neisseria gonorrhoeae [3] it was 1 µg/mL (≈ 2.42 µM); against Neisseria gonorrhoeae [4], 2 µg/mL (≈ 4.84 µM). The same compound registered an MIC in the experiment with Klebsiella pneumoniae of 25 µg/mL (≈ 60.5 µM). In addition, the ED50 in the experiment on Escherichia coli [2] is greater than 600 mg/kg.
For the compound `Cc1ccc(S(=O)(=O)N2N=Cc3cc4c(cc3B2O)C=NN(S(=O)(=O)c2ccc(C)cc2)B4O)cc1`, the MIC is 50 µg/mL (≈ 95.8 µM) against Proteus mirabilis; greater than 50 µg/mL with Klebsiella aerogenes; greater than 50 µg/mL against Salmonella typhimurium; greater than 50 µg/mL in the experiment with Escherichia coli [1]; greater than 8 µg/mL in the experiment on Neisseria gonorrhoeae [3]; greater than 8 µg/mL in the experiment with Neisseria gonorrhoeae [4]. For the same compound, the MIC against Klebsiella pneumoniae was greater than 50 µg/mL. Further, in the experiment on Escherichia coli [2], the ED50 was greater than 300 mg/kg.
As to `Cc1cc2c(s1)B(O)N(S(=O)(=O)CC(C)C)N=C2`, the MIC in the experiment with Proteus mirabilis amounted to 1.56 µg/mL (≈ 5.45 µM); in the experiment with Klebsiella aerogenes it was 6.25 µg/mL (≈ 21.8 µM); with Salmonella typhimurium it was 1.56 µg/mL (≈ 5.45 µM); in the experiment on Escherichia coli [1], 6.25 µg/mL (≈ 21.8 µM); with Neisseria gonorrhoeae [3] it was 1 µg/mL (≈ 3.49 µM); in the experiment with Neisseria gonorrhoeae [4], 1 µg/mL (≈ 3.49 µM). The same compound showed an MIC in the experiment on Klebsiella pneumoniae of 0.78 µg/mL (≈ 2.73 µM). For the same compound, in the experiment on Escherichia coli [2], the 50% effect level (ED50) was put at a dose of 5 mg/kg.
In the case of `Cc1ccc(S(=O)(=O)N2N=Cc3c(C)cccc3B2O)cc1`, the MIC is 5 µg/mL (≈ 15.9 µM) against Proteus mirabilis; greater than 50 µg/mL in the experiment with Klebsiella aerogenes; 50 µg/mL (≈ 159 µM) against Salmonella typhimurium; greater than 50 µg/mL against Escherichia coli [1]; 2 µg/mL (≈ 6.37 µM) with Neisseria gonorrhoeae [3]; 8 µg/mL (≈ 25.5 µM) in the experiment on Neisseria gonorrhoeae [4]. In the experiment on Klebsiella pneumoniae, this compound showed a minimal inhibitory concentration (MIC) of 10 µg/mL (≈ 31.8 µM). This compound displayed a median effective dose (ED50) in the experiment with Escherichia coli [2] greater than 100 mg/kg.
`CCCS(=O)(=O)N1N=Cc2cc(CC)sc2B1O`: the MIC was 1.25 µg/mL (≈ 4.37 µM) in the experiment on Proteus mirabilis; 5 µg/mL (≈ 17.5 µM) with Klebsiella aerogenes; 0.31 µg/mL (≈ 1.08 µM) in the experiment with Salmonella typhimurium; 2.5 µg/mL (≈ 8.74 µM) against Escherichia coli [1]; 0.5 µg/mL (≈ 1.75 µM) in the experiment on Neisseria gonorrhoeae [3]; 0.5 µg/mL (≈ 1.75 µM) against Neisseria gonorrhoeae [4]. The compound also had an MIC against Klebsiella pneumoniae of 0.31 µg/mL (≈ 1.08 µM). The ED50 in the experiment with Escherichia coli [2] came out at 4 mg/kg.
For `O=S(=O)(c1ccccc1)N1N=Cc2ccc(O)cc2B1O`, the MIC against Proteus mirabilis is 50 µg/mL (≈ 165 µM); against Klebsiella aerogenes, greater than 50 µg/mL; against Salmonella typhimurium it was 12.5 µg/mL (≈ 41.4 µM); against Escherichia coli [1], 50 µg/mL (≈ 165 µM); against Neisseria gonorrhoeae [3], greater than 8 µg/mL; against Neisseria gonorrhoeae [4] it was greater than 8 µg/mL. Also, it took 50 µg/mL (≈ 165 µM) to inhibit growth against Klebsiella pneumoniae (MIC). Further, it took a dose of 100 mg/kg to reach the 50% effect level in the experiment with Escherichia coli [2] (ED50).
With `Cc1ccc2c(c1)C=NN(S(C)(=O)=O)B2O`, the minimal inhibitory concentration (MIC) in the experiment on Proteus mirabilis is 25 µg/mL (≈ 105 µM); against Klebsiella aerogenes, greater than 50 µg/mL; with Salmonella typhimurium it was 12.5 µg/mL (≈ 52.5 µM); in the experiment with Escherichia coli [1], 25 µg/mL (≈ 105 µM); with Neisseria gonorrhoeae [3], greater than 8 µg/mL; against Neisseria gonorrhoeae [4], greater than 8 µg/mL. Also, the MIC with Klebsiella pneumoniae came to 6.25 µg/mL (≈ 26.3 µM). This compound yielded an ED50 in the experiment on Escherichia coli [2] of 42 mg/kg.
With `CC(C)CS(=O)(=O)N1N=Cc2sc(Br)cc2B1O`, the MIC is 6.25 µg/mL (≈ 17.8 µM) with Proteus mirabilis; 12.5 µg/mL (≈ 35.6 µM) against Klebsiella aerogenes; 1.56 µg/mL (≈ 4.44 µM) in the experiment on Salmonella typhimurium; 12.5 µg/mL (≈ 35.6 µM) in the experiment with Escherichia coli [1]; 2 µg/mL (≈ 5.7 µM) in the experiment with Neisseria gonorrhoeae [3]; 2 µg/mL (≈ 5.7 µM) in the experiment on Neisseria gonorrhoeae [4]. For the same compound, the MIC against Klebsiella pneumoniae was found to be 1.56 µg/mL (≈ 4.44 µM). The ED50 in the experiment on Escherichia coli [2] came out at 73 mg/kg.

The values above are taken from ChEMBL document CHEMBL1122708, “Preparation and antibacterial activities of new 1,2,3-diazaborine derivatives and analogues” (1984).
